The source of these data is ChEMBL document CHEMBL1800028, “Analogues of 4-[(7-Bromo-2-methyl-4-oxo-3H-quinazolin-6-yl)methylprop-2-ynylamino]-N-(3-pyridylmethyl)benzamide (CB-30865) as potent inhibitors of nicotinamide phosphoribosyltransferase (Nampt)” (J Med Chem, 2010).

One assay relates to HCT-116. Nature of the assay: Cytotoxicity against human HCT116 cells after 72 hrs. In kind it is functional. An outline of the steps:
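HCT116 colon carcinoma cells treated with compound for 72 h; viability read out as cellular ATP levels.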

Assay [1] has as its target T1, Nicotinamide phosphoribosyltransferase (Homo sapiens, UniProt P43490). Nature of the assay: Inhibition of nicotinamide phosphoribosyltransferase-catalyzed conversion of nicotinamide to nicotinamide mononucleotide. An outline of the steps: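 Coupled-enzyme format: Nampt turnover of nicotinamide to NMN monitored through a downstream coupled reaction; IC50 determined.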
Target sequence in this assay (P43490 whole entry): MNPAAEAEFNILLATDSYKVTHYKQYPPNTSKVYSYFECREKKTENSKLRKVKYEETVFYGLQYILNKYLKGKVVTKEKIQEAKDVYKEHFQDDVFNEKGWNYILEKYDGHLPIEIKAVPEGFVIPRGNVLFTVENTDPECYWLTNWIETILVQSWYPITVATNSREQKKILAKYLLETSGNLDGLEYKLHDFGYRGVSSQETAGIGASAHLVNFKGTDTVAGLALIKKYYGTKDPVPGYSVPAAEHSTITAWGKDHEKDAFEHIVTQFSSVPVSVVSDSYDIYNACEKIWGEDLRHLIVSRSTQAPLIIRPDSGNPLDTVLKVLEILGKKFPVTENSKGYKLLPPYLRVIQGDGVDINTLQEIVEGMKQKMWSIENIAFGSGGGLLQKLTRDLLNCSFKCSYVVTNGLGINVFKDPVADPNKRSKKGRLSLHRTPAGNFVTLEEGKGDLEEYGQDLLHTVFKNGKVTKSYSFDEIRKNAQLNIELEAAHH

The target of assay [2] is T1, Nicotinamide phosphoribosyltransferase. Nature of the assay: Inhibition of Nampt activity in H2O2-induced DNA damage in human MCF10A cells stably transfected with PIK3CA (H1047R) assessed as loss of PARP activity. The conditions noted are these: MCF-10A. In kind it is cell-based.
Target sequence in this assay (P43490 whole entry, looked up): as the sequence (P43490 whole entry) above

Compound `C/C=C/CN(Cc1ccccc1Cl)c1ccc(C(=O)NCc2cccnc2)cc1` had an Activity in the assay with HCT-116 of 0.099 µM. Also, the IC50 (in general, the point on the concentration scale where inhibition reaches its midpoint) in assay [1] was determined as 1.5 nM. In addition, the inhibitory concentration in assay [2] was 0.0089 µM.
The like results for `C#CCN(Cc1ccc2nc(C)n(C)c(=O)c2c1)c1ccc(C(=O)NCc2cccnc2)cc1` were, in that order, 0.034 µM, 3.6 nM and 0.0095 µM.
Compound `O=C(NCc1cccnc1)c1ccc(N(Cc2ccccc2Cl)CC2CC2)cc1` had an Activity with HCT-116 of 0.059 µM. In assay [1], this compound had a concentration for half-maximal inhibition (IC50) of 1.3 nM. In assay [2], the inhibitory concentration amounted to 0.011 µM.
For `C#CCN(Cc1ccc2nc(C)n(C)c(=O)c2c1)c1ccc(C(=O)NCc2ccc(F)c(F)c2)cc1`, in that order: more than 10 µM, 30 nM and more than 5 µM.
In assay [1], `Cc1[nH]c2nc(N)[nH]c(=O)c2c1Sc1ccc(C(=O)NCc2cccnc2)cc1` displayed an IC50 of 2800 nM. Besides, the inhibitory concentration in assay [2] is more than 5 µM.
`Cc1c(Sc2ccc(C(=O)NCc3cccnc3)cc2)[nH]c2nc(N)nc(N)c12`: in assay [1], the IC50 stood at 1200 nM.
In turn, `C#CCN(Cc1ccc2ncn(C)c(=O)c2c1)c1ccc(C(=O)NCc2cccnc2)cc1` came in with an Activity in the assay on HCT-116 of 0.3 µM. In assay [1], the IC50 was 12 nM. For the same compound, the inhibitory concentration in assay [2] worked out at 0.025 µM.
On to `CN(Cc1ccccc1Cl)c1ccc(C(=O)NCc2cccnc2)cc1`, for which the IC50 in assay [1] is more than 10000 nM.
Regarding `C#CCN(Cc1ccc2nc(C)n(C)c(=O)c2c1)c1ccc(C(=O)NCc2ccc(F)cc2F)cc1`, the Activity in the assay on HCT-116 was more than 10 µM. In assay [1], 49 nM corresponded to half-maximal inhibition (IC50). In assay [2], the inhibitory concentration is more than 5 µM.
For `CCN(Cc1ccccc1Cl)c1ccc(C(=O)NCc2cccnc2)cc1`, in that order: more than 10 µM, 330 nM and more than 5 µM.
In assay [1], `CCCCN(Cc1ccccc1Cl)c1ccc(C(=O)NCc2cccnc2)cc1` registered an IC50 of more than 10000 nM.
In the assay with HCT-116, `O=C(NCc1cccnc1)c1ccc(N(Cc2ccccc2)Cc2ccccc2Cl)cc1` displayed an Activity of 0.7 µM. The same compound registered a half-inhibitory concentration (IC50) in assay [1] of 110 nM. Also, in assay [2], the inhibitory concentration was found to be 0.17 µM.
For `Cc1nc2ccc(CN(CC3CC3)c3ccc(C(=O)NCc4cccnc4)cc3)cc2c(=O)n1C`, in that order: 0.11 µM, 2600 nM and 0.019 µM.
The compound `C#CCN(Cc1ccc2nc(C)n(C)c(=O)c2c1)c1ccc(C(=O)NCc2nc3ccccc3[nH]2)cc1` displayed an Activity with HCT-116 of 5.4 µM. Further, the IC50 in assay [1] worked out at 130 nM. The inhibitory concentration in assay [2] was more than 5 µM.
The like results for `CCCN(Cc1ccccc1Cl)c1ccc(C(=O)NCc2cccnc2)cc1` were, in that order, 3.5 µM, 15 nM and 0.24 µM.
The like results for `C#CCN(Cc1cc2c(=O)n(C)c(CN3CCN(CCCN)CC3)nc2cc1Cl)c1ccc(C(=O)NCc2cccnc2)cc1` were, in that order, 0.018 µM, 0.3 nM and 0.0018 µM.
The like results for `C#CCCN(Cc1ccc2nc(C)n(C)c(=O)c2c1)c1ccc(C(=O)NCc2cccnc2)cc1` were, in that order, 6.3 µM, 950 nM and 2.9 µM.
In the assay with HCT-116, `C#CCCN(Cc1cc2c(=O)n(C)cnc2cc1Cl)c1ccc(C(=O)NCc2cccnc2)cc1` registered an Activity of 0.15 µM. In addition, the IC50 in assay [1] amounted to 12 nM. Further, the inhibitory concentration in assay [2] came out at 0.03 µM.
Turning to `CC(C)CN(Cc1ccccc1Cl)c1ccc(C(=O)NCc2cccnc2)cc1`, 420 nM corresponded to half-maximal inhibition in assay [1] (IC50).
As to `Cn1cnc2cc(Cl)c(NCc3ccc(C(=O)NCc4cccnc4)cc3)cc2c1=O`, the Activity in the assay on HCT-116 is 0.42 µM. The IC50 in assay [1] stood at 3.8 nM. For the same compound, in assay [2], the inhibitory concentration turned out to be 0.0093 µM.
The like results for `C#CCN(Cc1ccc2nc(C)n(C)c(=O)c2c1)c1ccc(C(=O)NCc2cccc(F)c2)cc1` were, in that order, more than 10 µM, 250 nM and more than 5 µM.
In turn, `C#CCN(Cc1cc2c(=O)n(C)c(C)nc2cc1Cl)c1ccc(C(=O)NCc2nc3ccccc3[nH]2)cc1` registered an Activity with HCT-116 of 5.7 µM. Further, in assay [1], the midpoint of inhibition, the IC50, lay at 40 nM. In assay [2], the inhibitory concentration is 3.2 µM.
The like results for `C#CCN(Cc1cc2c(=O)n(C)c(C)nc2cc1Cl)c1ccc(C(=O)NCc2cccnc2)cc1` were, in that order, 0.0021 µM, 0.55 nM and 0.00045 µM.
The like results for `CC(C)=CCN(Cc1ccc2nc(C)n(C)c(=O)c2c1)c1ccc(C(=O)NCc2nc3ccccc3[nH]2)cc1` were, in that order, 1.4 µM, 31 nM and 0.7 µM.
The like results for `Cn1cnc2cc(Cl)c(C(=O)Nc3ccc(C(=O)NCc4cccnc4)cc3)cc2c1=O` were, in that order, 0.73 µM, 12 nM and 0.048 µM.
On to `Cc1noc(C)c1CN(Cc1ccc2nc(C)n(C)c(=O)c2c1)c1ccc(C(=O)NCc2cccnc2)cc1`, for which the Activity in the assay on HCT-116 worked out at 5.3 µM. In addition, the IC50 in assay [1] was 210 nM. Also, the inhibitory concentration in assay [2] stood at 0.012 µM.
With `Cc1c(Sc2ccc(C(=O)NCCc3cccnc3)cc2)[nH]c2nc(N)nc(N)c12`, the Activity in the assay on HCT-116 was more than 10 µM. In assay [1], this compound displayed an IC50 of 90 nM.
Consider `CC(C)=CCN(Cc1cc2c(=O)n(C)c(C)nc2cc1Cl)c1ccc(C(=O)NCc2nc3ccccc3[nH]2)cc1`, for which the Activity in the assay with HCT-116 came out at 6.4 µM. Also, the IC50 in assay [1] amounted to 25 nM. Also, in assay [2], the inhibitory concentration is more than 5 µM.
Compound `CC(C)=CCN(Cc1cc2c(=O)n(C)nnc2cc1Cl)c1ccc(C(=O)NCc2cccnc2)cc1` yielded an Activity with HCT-116 of 0.003 µM. For the same compound, in assay [2], the inhibitory concentration turned out to be 0.0017 µM.
Take `C#CCN(Cc1ccc2nc(C)n(C)c(=O)c2c1)c1ccc(C(=O)NCc2ccccc2F)cc1`: the Activity with HCT-116 came to 9.7 µM. The compound further gave an IC50 in assay [1] of 34 nM. Also, in assay [2], the inhibitory concentration was more than 5 µM.
For `C#CCN(Cc1cc2c(=O)n(C)c(CO)nc2cc1Cl)c1ccc(C(=O)NCc2cccnc2)cc1`, in that order: 0.0016 µM, 0.79 nM and 0.0001 µM.
For `C#CCN(Cc1ccc2nc(C)n(C)c(=O)c2c1)c1ccc(C(=O)NCc2ccc3c(c2)OCO3)cc1`, in that order: more than 10 µM, 85 nM and more than 5 µM.
The like results for `C#CCN(Cc1coc2nc(N)nc(N)c12)c1ccc(C(=O)NCc2cccnc2)cc1` were, in that order, more than 10 µM, more than 10000 nM and more than 5 µM.
In the case of `CC(C)=CCN(Cc1ccc2nc(C)n(C)c(=O)c2c1)c1ccc(C(=O)NCc2cccnc2)cc1`, the Activity with HCT-116 is 0.0035 µM. The compound also had an IC50 in assay [1] of 1.4 nM. The inhibitory concentration in assay [2] was 0.00023 µM.
For `C/C=C/CN(Cc1ccc2nc(C)n(C)c(=O)c2c1)c1ccc(C(=O)NCc2cccnc2)cc1`, the Activity in the assay with HCT-116 turned out to be 0.0044 µM. In assay [1], this compound came in with an IC50 of 2.9 nM. In addition, the inhibitory concentration in assay [2] is 0.0016 µM.
For `C#CCN(Cc1ccc2nc(C)n(C)c(=O)c2c1)c1ccc(C(=O)NCc2ccc(F)c(F)c2F)cc1`, in that order: more than 10 µM, 98 nM and more than 5 µM.
